Laboratory results taken from ChEMBL document CHEMBL1933016, “Hydroxycoumarins as selective MAO-B inhibitors” (Bioorg Med Chem Lett, 2012).

Key:
[1] = molecular target: T1, Amine oxidase [flavin-containing] A (Homo sapiens, UniProt P21397); assay: Inhibition of human recombinant MAOA expressed in baculovirus-infected BTI insect cells assessed as conversion of p-tyramine into p-hydroxyphenyl-acetaldehyde at 100 uM after 15 mins by fluorimetric assay; conditions: 0.25 h
T1 sequence (P21397 whole entry): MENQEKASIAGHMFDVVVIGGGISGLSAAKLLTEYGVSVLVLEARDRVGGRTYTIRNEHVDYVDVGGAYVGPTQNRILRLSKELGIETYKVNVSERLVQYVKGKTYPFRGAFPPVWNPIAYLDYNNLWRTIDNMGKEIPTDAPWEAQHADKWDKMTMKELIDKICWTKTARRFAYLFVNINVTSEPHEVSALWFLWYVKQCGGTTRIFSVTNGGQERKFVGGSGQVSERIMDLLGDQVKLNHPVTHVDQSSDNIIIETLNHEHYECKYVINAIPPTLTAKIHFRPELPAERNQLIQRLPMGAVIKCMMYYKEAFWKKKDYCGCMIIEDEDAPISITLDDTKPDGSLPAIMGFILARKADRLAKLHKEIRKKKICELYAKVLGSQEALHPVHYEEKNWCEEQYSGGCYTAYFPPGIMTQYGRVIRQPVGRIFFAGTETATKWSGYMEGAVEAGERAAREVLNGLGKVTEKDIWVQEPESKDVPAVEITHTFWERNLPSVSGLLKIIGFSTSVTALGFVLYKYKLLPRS
Procedure, shortened: (§1)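 Recombinant hMAO-A or hMAO-B was adjusted to the same velocity (165 pmol p-tyramine/min; specific activity 150 nmol/min/mg for A, 22 for B). Enzyme and drug in 0.05 M sodium phosphate pH 7.4 were preincubated 15 min at 37 °C. Amplex Red, 1 U/mL HRP and 1 mM p-tyramine (final) were added, and resorufin fluorescence was read at 37 °C. Values were background-subtracted against enzyme-free blanks with vehicle controls.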

[2] = molecular target: T2, Amine oxidase [flavin-containing] B (Homo sapiens, UniProt P27338); assay: Inhibition of human recombinant MAOB expressed in baculovirus-infected BTI insect cells assessed as using transformed p-tyramine after 15 mins by fluorimetric assay; type: single protein
T2 sequence (P27338 whole entry): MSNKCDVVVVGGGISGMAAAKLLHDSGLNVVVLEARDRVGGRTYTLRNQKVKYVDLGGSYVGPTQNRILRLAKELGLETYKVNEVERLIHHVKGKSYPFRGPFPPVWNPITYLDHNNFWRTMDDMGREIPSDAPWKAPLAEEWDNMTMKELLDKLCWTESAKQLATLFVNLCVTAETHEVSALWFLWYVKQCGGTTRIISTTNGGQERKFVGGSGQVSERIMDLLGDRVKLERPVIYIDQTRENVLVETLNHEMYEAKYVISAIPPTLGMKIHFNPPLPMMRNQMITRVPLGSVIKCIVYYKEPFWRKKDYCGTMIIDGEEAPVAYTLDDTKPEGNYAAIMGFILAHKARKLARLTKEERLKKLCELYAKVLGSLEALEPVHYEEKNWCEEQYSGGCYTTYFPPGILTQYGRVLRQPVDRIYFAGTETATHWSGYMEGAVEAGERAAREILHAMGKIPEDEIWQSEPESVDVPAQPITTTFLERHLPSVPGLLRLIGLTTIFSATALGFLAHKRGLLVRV

[3] = species: Homo sapiens; assay: Selectivity index, ratio of IC50 for human recombinant MAOA to IC50 for human recombinant MAOB
Procedure, shortened: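 The index is IC50(MAO-A)/IC50(MAO-B) from the fluorimetric Amplex Red/p-tyramine assay on recombinant human isoforms.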

[4] = molecular target: T2, Amine oxidase [flavin-containing] B; assay: Inhibition of human recombinant MAOB expressed in baculovirus-infected BTI insect cells assessed as using transformed p-tyramine at 100 uM after 15 mins by fluorimetric assay; conditions: 0.25 h; procedure, shortened: as §1

Structure (SMILES)	inhibition (INH) [1]	IC50 [2] [µM]	Ratio IC50 [3]	inhibition (INH) [4]
COc1ccc(-c2c(O)c3cc(C)ccc3oc2=O)cc1	Not Active	32	> 3.1	
COc1ccc(-c2c(O)c3cc(C)ccc3oc2=O)cc1Cl	Not Active	42.7	> 2.3	
COc1ccc(-c2c(O)c3ccccc3oc2=O)cc1Cl	Not Active			
COc1ccc(-c2c(O)c3cc(Cl)ccc3oc2=O)cc1	Not Active			Not Active
COc1ccc(-c2c(O)c3cc(Cl)ccc3oc2=O)cc1Cl	Not Active	2.79	> 36	
COc1ccc(-c2c(O)c3ccccc3oc2=O)cc1	Not Active	69.6	> 1.4	
O=c1oc2ccccc2c(O)c1-c1ccccc1	Not Active			Not Active
